Test [1] is filed under the species Mus musculus. As to the kind of experiment: Analgesic activity determined in mice using the Bradykinin-induced Writhing test. It counts as functional. A digest of the protocol:
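Male CD1 mice (15–20 g), test drug given orally 15 min before bradykinin ip (4 μg in 0.2 mL sterile water), then a second bradykinin injection (0.2 μg/0.1 mL) 15 min later. Writhing was scored over the next 10 min, with control groups of 10 mice. ED50 was derived by log-probit analysis from at least five doses, with 95% limits.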
Background: Writhing tests count abdominal constrictions after an irritant is injected.

Test [2] concerns Mus musculus. As to the kind of experiment: (§1) Hepatotoxicity in Swiss-Webster Mice Caused by compound at 400 mg/kg (i.p.) dose. It counts as functional. To be noted: route intraperitoneal. A digest of the protocol:
(§2)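 Male Swiss-Webster mice (20 g), groups of 10, were given a single ip dose of drug in saline with no pretreatment. Survivors were decapitated at 24 h and counted. Plasma ALT was measured, and liver sections (formalin-fixed, paraffin, H&E) were scored for necrosis severity in survivors. Values are means ± SE.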

Test [3] has as its system Mus musculus. As to the kind of experiment: (§3) Hepatotoxicity in Swiss-Webster Mice Caused by compound at 750 mg/kg (i.p.) dose. The following applies: route intraperitoneal. The test is classed as functional. A digest of the protocol: as §2
Test [4] relates to Mus musculus. The test is described as §1. The arrangement: dose 400 mg/kg. The test is classed as functional, organism-based. Put shortly: as §2
Test [5] deals with Mus musculus. Described as §3. Also noted: dose 750 mg/kg. It counts as functional, organism-based. A digest of the protocol: as §2
Test [6] relates to Mus musculus. Briefly: Hepatotoxicity in Swiss-Webster Mice Caused by compound at 400 mg/kg (i.p.) dose; 9/10. It counts as functional. To be noted: route intraperitoneal. Put shortly: as §2
The nature of test [7]: (§4) Hepatotoxicity in Swiss-Webster Mice Caused by compound at 400 mg/kg (i.p.) (phenobarbital pretreated animals)dose. It counts as functional, Mus musculus. The following applies: route intraperitoneal. Put shortly: (§5)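 Male Swiss-Webster mice (20 g), groups of 10. Sodium phenobarbital (80 mg/kg ip) was given 72, 60, 48 and 24 h before drug, then drug ip in saline. At 24 h: survivors counted, plasma ALT measured, and H&E liver sections scored for necrosis in survivors. Values are means ± SE.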

The subject of test [8] is Mus musculus. The description is as §4. The test is classed as functional, organism-based. The arrangement: dose 400 mg/kg. A digest of the protocol:
as §5

Test [9] can be described thus: (§6) Hepatotoxicity in Swiss-Webster Mice Caused by compound at 400 mg/kg (i.p.) (cobaltous chloride pretreated animals)dose. It counts as functional, Mus musculus. To be noted: route intraperitoneal. Put shortly: (§7)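 Male Swiss-Webster mice (20 g), groups of 10. Cobaltous chloride (30 mg/kg ip) was given 48, 36, 24 and 12 h before drug, then drug ip in saline. At 24 h: survivors counted, plasma ALT measured, and H&E liver sections scored for necrosis in survivors. Values are means ± SE.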

Test [10] relates to Mus musculus. As to the kind of experiment: Hepatotoxicity in Swiss-Webster Mice Caused by compound at 750 mg/kg (i.p.) dose; 4/10. The test is classed as functional. The following applies: route intraperitoneal. Put shortly:
as §2

Test [11] relates to Mus musculus. Briefly: Hepatotoxicity in Swiss-Webster Mice Caused by compound at 1000 mg/kg (i.p.) (pipernonyl butoxide pretreated animals)dose. It counts as functional, organism-based. The arrangement: dose 1000 mg/kg. Put shortly: (§8)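 Male Swiss-Webster mice (20 g), groups of 10. Piperonyl butoxide (neat, single 1360 mg/kg ip dose) was given 30 min before drug, then drug ip in saline. At 24 h: survivors counted, plasma ALT measured, and H&E liver sections scored for necrosis in survivors. Values are means ± SE.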

Test [12] relates to Mus musculus. Briefly: Hepatotoxicity in Swiss-Webster Mice Caused by compound at 400 mg/kg (i.p.) (pipernonyl butoxide pretreated animals)dose; 9/10. It counts as functional. To be noted: route intraperitoneal. A digest of the protocol: as §8
The test system of test [13] is Mus musculus. The description is as §6. The test is classed as functional, organism-based. The arrangement: dose 400 mg/kg. A digest of the protocol:
as §7

Test [14] is described as follows: Hepatotoxicity in Swiss-Webster Mice Caused by compound at 400 mg/kg (i.p.) (cobaltous chloride pretreated animals)dose; 8/10. It counts as functional, Mus musculus. The following applies: route intraperitoneal. Put shortly:
as §7

Test [15] can be described thus: Hepatotoxicity in Swiss-Webster Mice Caused by compound at 400 mg/kg (i.p.) (phenobarbital pretreated animals)dose; 4/10. The following applies: route intraperitoneal. The test is classed as functional, Mus musculus. A digest of the protocol: as §5
In test [16] the test system is Mus musculus. Briefly: Hepatotoxicity in Swiss-Webster Mice Caused by compound at 400 mg/kg (i.p.) (pipernonyl butoxide pretreated animals)dose. It counts as functional. The following applies: route intraperitoneal. A digest of the protocol: as §8

In turn, `CC(=O)Nc1ccc(O)c(C)c1` gave an ED50 in [1] of 94.6 mg/kg. Besides, the “Hepatic necrosis in survivors” value was 1 in test [2]; 2.75 in [3]; 3.5 in test [7]; 0.56 in [9]; 0 in test [16]. In addition, the Plasma ALT at 24 h came out at 1080 mU ml-1 in [4]; 3250 mU ml-1 in test [5]; 5130 mU ml-1 in test [8]; 83 mU ml-1 in test [11]; 345 mU ml-1 in test [13]. Moreover, the “Survivors at 24 h” value turned out to be 9 in [6]; 4 in [10]; 9 in [12]; 8 in [14]; 4 in test [15].

As usually defined, the ED50 is the dose that gives a 50% effect, or the effect in half of the subjects. Lower therefore signals greater potency.
